Experimental data reported in ChEMBL document CHEMBL1287666, “Synthesis and in vitro antifungal activities of new 3-substituted benzopyrone derivatives” (2010).
≈ marks a conversion by molar mass, not a printed value.

Assays:
Format in all cases: functional
[1] = test system: Cryptococcus neoformans; assay: Antifungal activity against Cryptococcus neoformans by serial dilution method
Procedure, shortened: (§1)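 Broth serial dilution in 96-well microplates against a panel of five human pathogenic fungi. Activity is reported as the minimal inhibitory concentration (MIC), and fluconazole served as the positive control.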

[2] = test system: Candida parapsilosis; assay: Antifungal activity against Candida parapsilosis clinical isolate by serial dilution method; conditions: Lodderomyces parapsilosis; procedure, shortened: as §1
[3] = test system: Trichophyton rubrum; assay: Antifungal activity against Trichophyton rubrum
[4] = test system: Trichophyton rubrum; assay: Antifungal activity against Trichophyton rubrum clinical isolate by serial dilution method; procedure, shortened: as §1
[5] = test system: Nannizzia gypsea; assay: Antifungal activity against Microsporum gypseum clinical isolate by serial dilution method; procedure, shortened: as §1
[6] = test system: Candida albicans; assay: Antifungal activity against Candida albicans by serial dilution method; procedure, shortened: as §1

| SMILES | MIC [1] | MIC [2] | MIC80 [3] | MIC [4] | MIC [5] | MIC [6] |
| --- | --- | --- | --- | --- | --- | --- |
| CCCCC(=O)OCC#Cc1coc2cc(OC)ccc2c1=O | 25 µg/mL (≈ 79.5 µM) | 25 µg/mL (≈ 79.5 µM) | 1.5 µg/mL (≈ 4.77 µM) | 1.5 µg/mL (≈ 4.77 µM) | 25 µg/mL (≈ 79.5 µM) | 25 µg/mL (≈ 79.5 µM) |
| COc1ccc2c(=O)c(C#CCO)coc2c1 | > 100 µg/mL | > 100 µg/mL |  | > 100 µg/mL | > 100 µg/mL | > 100 µg/mL |
| COc1ccc2c(=O)c(C#CCOC(C)=O)coc2c1 | > 100 µg/mL | > 100 µg/mL |  | > 100 µg/mL | 25 µg/mL (≈ 91.8 µM) | > 100 µg/mL |
| CCCCCCCC(=O)OCC#Cc1coc2cc(OC)ccc2c1=O | > 100 µg/mL | > 100 µg/mL |  | > 100 µg/mL | > 100 µg/mL | > 100 µg/mL |
| COc1ccc2c(=O)c(C#CCOC(=O)CCCCC(C)C)coc2c1 | 50 µg/mL (≈ 140 µM) | 25 µg/mL (≈ 70.1 µM) |  | 12.5 µg/mL (≈ 35.1 µM) | 12.5 µg/mL (≈ 35.1 µM) | > 100 µg/mL |
| COc1ccc2c(=O)c(C#CCOC(=O)C3C(C)(C)C3(C)C)coc2c1 | > 100 µg/mL | > 100 µg/mL |  | > 100 µg/mL | 12.5 µg/mL (≈ 35.3 µM) | > 100 µg/mL |
| COc1ccc2c(=O)c(C#CCOC(=O)c3ccc([N+](=O)[O-])cc3)coc2c1 | > 100 µg/mL | > 100 µg/mL |  | > 100 µg/mL | > 100 µg/mL | > 100 µg/mL |
| COc1ccc2c(=O)c(C#CCOC(=O)c3cc([N+](=O)[O-])cc([N+](=O)[O-])c3)coc2c1 | > 100 µg/mL | > 100 µg/mL |  | 50 µg/mL (≈ 118 µM) | 50 µg/mL (≈ 118 µM) | > 100 µg/mL |
| COc1ccc2c(=O)c(C#CCOC(=O)c3ccccc3)coc2c1 | > 100 µg/mL | > 100 µg/mL |  | > 100 µg/mL | > 100 µg/mL | > 100 µg/mL |
| COc1ccc2c(=O)c(C#CCOC(=O)Cc3ccccc3)coc2c1 | > 100 µg/mL | > 100 µg/mL |  | > 100 µg/mL | > 100 µg/mL | > 100 µg/mL |
| COc1ccc2c(=O)c(C#CCOC(=O)Cc3ccc(Cl)cc3)coc2c1 | > 100 µg/mL | > 100 µg/mL |  | > 100 µg/mL | > 100 µg/mL | > 100 µg/mL |
| COc1ccc2c(=O)c(C#CCOC(=O)Cc3ccccc3Cl)coc2c1 | > 100 µg/mL | > 100 µg/mL |  | 50 µg/mL (≈ 131 µM) | 50 µg/mL (≈ 131 µM) | > 100 µg/mL |
| CCC(=O)OCC#Cc1coc2cc(OC)ccc2c1=O | 25 µg/mL (≈ 87.3 µM) | 25 µg/mL (≈ 87.3 µM) |  | 6.25 µg/mL (≈ 21.8 µM) | 12.5 µg/mL (≈ 43.7 µM) | 25 µg/mL (≈ 87.3 µM) |
| CCCC(=O)OCC#Cc1coc2cc(OC)ccc2c1=O | 50 µg/mL (≈ 166 µM) | 50 µg/mL (≈ 166 µM) |  | 12.5 µg/mL (≈ 41.6 µM) | 25 µg/mL (≈ 83.2 µM) | 12.5 µg/mL (≈ 41.6 µM) |
| COc1ccc2c(=O)c(C#CCOC(=O)C(C)C)coc2c1 | 50 µg/mL (≈ 166 µM) | 12.5 µg/mL (≈ 41.6 µM) |  | 3.12 µg/mL (≈ 10.4 µM) | 25 µg/mL (≈ 83.2 µM) | 50 µg/mL (≈ 166 µM) |
| COc1ccc2c(=O)c(C#CCOC(=O)CC(C)C)coc2c1 | 50 µg/mL (≈ 159 µM) | 50 µg/mL (≈ 159 µM) |  | 6.25 µg/mL (≈ 19.9 µM) | 25 µg/mL (≈ 79.5 µM) | > 100 µg/mL |
| CCCCCC(=O)OCC#Cc1coc2cc(OC)ccc2c1=O | > 100 µg/mL | 50 µg/mL (≈ 152 µM) |  | 25 µg/mL (≈ 76.1 µM) | 12.5 µg/mL (≈ 38.1 µM) | > 100 µg/mL |
| COc1ccc2c(=O)c(C#CCOC(=O)C3CCCCC3)coc2c1 | > 100 µg/mL | > 100 µg/mL |  | > 100 µg/mL | > 100 µg/mL | > 100 µg/mL |
| CCCCCCC(=O)OCC#Cc1coc2cc(OC)ccc2c1=O | > 100 µg/mL | > 100 µg/mL |  | > 100 µg/mL | > 100 µg/mL | > 100 µg/mL |
| OC(Cn1cncn1)(Cn1cncn1)c1ccc(F)cc1F [FLUCONAZOLE] | 1 µg/mL (≈ 3.27 µM) | 32 µg/mL (≈ 104 µM) |  | 0.25 µg/mL (≈ 0.816 µM) | 0.5 µg/mL (≈ 1.63 µM) | 0.25 µg/mL (≈ 0.816 µM) |
